# Tests used:
# [1] = Cytotoxicity against african green monkey Vero cells assessed as growth inhibition after 48 hrs by sulforhodamine B assay; assay type: cell-based; conditions: chlorocebus sabaeus
# Procedure, shortened: (§1)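 Cells were exposed to serial compound dilutions in 96-well plates for 48 h at 37 °C alongside solvent controls. Growth was read colorimetrically by sulforhodamine B. GI50 is the concentration giving a 50% reduction in absorbance versus solvent-treated controls, derived by linear regression.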
# [2] = test system: Plasmodium berghei; assay: Antimalarial activity against chloroquine-susceptible Plasmodium berghei ANKA infected in Balb-C mouse assessed as inhibition parasitemia at 20 mg/kg, ip qd for 4 days […]; assay type: functional; conditions: 96 h, route intraperitoneal
# Procedure, shortened: (§2)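 Balb-C mice (18–23 g, n = 6) were infected iv in the caudal vein with 10⁶ P. berghei ANKA-infected RBCs. Dosing started 2 h post-infection: 20 mg/kg ip once daily for 4 days, DMSO stock diluted in Saline-Tween 20 (2%). Chloroquine 25 mg/kg served as positive control; untreated mice were controls. Parasitemia was read on day 4 from Giemsa smears, and survival days were recorded.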
# [3] = test system: M14; assay: Cytotoxicity against human M14 cells assessed as growth inhibition after 48 hrs by sulforhodamine B assay; assay type: functional; conditions: M14, 48 h; procedure, shortened: as §1
# [4] = test system: DU-145; assay: Cytotoxicity against human DU145 cells assessed as growth inhibition after 48 hrs by sulforhodamine B assay; assay type: functional; conditions: DU-145, 48 h; procedure, shortened: as §1
# [5] = test system: Plasmodium berghei; assay: Antimalarial activity against chloroquine-susceptible Plasmodium berghei ANKA assessed as inhibition of trophozoite extract-mediated mouse hemoglobin hydrolysis at 10 mM after 18 hrs by SDS-PAGE; assay type: functional
# Procedure, shortened: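 Trophozoite extract came from P. berghei-infected mouse blood at 30–50% parasitemia: RBCs percoll-purified (80–70%), saponin-lysed, then freeze–thawed three times. Substrate was native haemoglobin from uninfected mouse erythrocytes lysed in water. The mix held GSH and acetate buffer (0.2 M, pH 5.4). Compound was added in DMSO and incubated 37 °C, 18 h. Reactions were stopped with reduced sample buffer.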
# [6] = Cytotoxicity against mouse 3T3 cells assessed as growth inhibition after 48 hrs by sulforhodamine B assay; assay type: cell-based; conditions: NIH3T3 cells; procedure, shortened: as §1
# [7] = test system: NCI-H460; assay: Cytotoxicity against human H460 cells assessed as growth inhibition after 48 hrs by sulforhodamine B assay; assay type: functional; conditions: NCI-H460, 48 h; procedure, shortened: as §1
# [8] = test system: HT-29; assay: Cytotoxicity against human HT-29 cells assessed as growth inhibition after 48 hrs by sulforhodamine B assay; assay type: functional; conditions: HT-29, 48 h; procedure, shortened: as §1
# [9] = test system: Plasmodium berghei; assay: Antimalarial activity against chloroquine-susceptible Plasmodium berghei ANKA infected in Balb-C mouse; assay type: functional, organism-based; procedure, shortened: as §2
# [10] = Inhibition of beta-hematin formation assessed as inhibition of […] polymerization at […] after 48 hrs; assay type: functional
# Procedure, shortened: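 Hemin chloride (50 µL, 4 mM in DMSO) was mixed in triplicate with compound in DMSO; water or DMSO served as controls. Reaction was started with acetate buffer (0.2 M, pH 4.4) and run 37 °C for 48 h. The pellet was DMSO-washed twice, dissolved in 0.2 N NaOH, diluted 1:2 in 0.1 N NaOH, and read at 405 nm as % inhibition of FP polymerization.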
# [11] = test system: Plasmodium berghei; assay: Antimalarial activity against chloroquine-susceptible Plasmodium berghei ANKA infected in Balb-C mouse assessed as mouse survival days at 20 mg/kg, ip qd for 4 days […] relative to untreated control; assay type: functional; conditions: route intraperitoneal
# [12] = test system: Mycobacterium tuberculosis; assay: Antimycobacterial activity against Mycobacterium tuberculosis H37Rv after 5 days by tetrazolium microplate assay; assay type: functional; conditions: 120 h
# Procedure, shortened: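 Tetrazolium microplate assay run in 7H9GC broth. DMSO stocks (4 mg/mL) were diluted to final 0.4–25 µg/mL. Isoniazid (0.125–32 µg/mL) and rifampin (0.063–16 µg/mL) were positive controls; inoculum-only and DMSO controls were included. Plates were incubated 5 days at 37 °C, then an MTT-Tween 80 mix was added and incubation continued 24 h at 37 °C. Run in triplicate. MIC = lowest concentration preventing the yellow-to-purple colour change.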
# [13] = test system: K562; assay: Cytotoxicity against human K562 cells assessed as growth inhibition after 48 hrs by sulforhodamine B assay; assay type: functional; conditions: K562, 48 h; procedure, shortened: as §1
# [14] = test system: MCF7; assay: Cytotoxicity against human MCF7 cells assessed as growth inhibition after 48 hrs by sulforhodamine B assay; assay type: functional; conditions: MCF7, 48 h; procedure, shortened: as §1
structure (smiles),measurement,setting,value
O=C(NNC(=O)c1cc2ccccc2cc1O)c1ccc2[nH]c(-c3ccc([N+](=O)[O-])s3)nc2c1,GI50 at 48 h,[1],31.2 µg/mL
same,inhibition in vivo at 20 mg/kg,[2],1.8%
same,GI50,[3],62.5 µg/mL
same,GI50,[4],62.5 µg/mL
same,inhibition at 10000 µM,[5],14.1%
same,GI50 at 48 h,[6],31.2 µg/mL
same,GI50,[7],62.5 µg/mL
same,GI50,[8],62.5 µg/mL
same,IC50,[9],11.1 µM
same,inhibition,[10],75.8%
same,Survival,[11],18.8 days
same,MIC,[12],> 25 µg/mL
same,GI50,[13],31.2 µg/mL
same,GI50,[14],62.5 µg/mL

# — ChEMBL document CHEMBL1681759, “Synthesis and biological evaluation of benzimidazole-5-carbohydrazide derivatives as antimalarial, cytotoxic and antitubercular agents” (Bioorg Med Chem, 2011)
